The values below come from ChEMBL document CHEMBL1136956, “Identification of 2-aminobenzimidazoles as potent melanin-concentrating hormone 1-receptor (MCH1R) antagonists” (Bioorg Med Chem Lett, 2009).

Broadly, the pIC50 is the IC50 on a negative log10 scale, so that one unit is a factor of ten. Broadly, the CLint scaled is the capacity of the preparation to metabolise the compound, expressed as a volume cleared per time. For orientation: half-life means how long it takes for the measured level to halve. What is called bioavailability is dose-corrected exposure relative to a reference, in per cent. Higher therefore signals much systemic uptake.

pIC50: −log10 of the molar value.

In data set [1] the target is T1, Melanin-concentrating hormone receptor 1 (Homo sapiens, UniProt Q99705). The data set can be described thus: Displacement of [125I]MCH from human MCH1 receptor expressed in CHO-K1 cells by scintillation counting. The data set is classed as cell-based. In outline:
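Membranes of CHO-K1 cells stably expressing human MCH1R incubated with [125I]-MCH and compound in 50 mM Tris, 10 mM MgCl2, 2 mM EDTA, bacitracin, 0.2% BSA, pH 7.4, 2 h at room temperature. Bound label collected by filtration onto GF/C filters and counted by scintillation. Non-specific binding defined with 1 µM unlabeled MCH. IC50 reported as mean of at least two experiments.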
In general terms: In a radioligand displacement assay an active substance lowers the binding of a labelled ligand.

The target of data set [2] is T1, Melanin-concentrating hormone receptor 1. The data set can be described thus: Antagonist activity at human MCH1 receptor expressed in CHO-K1 cells assessed as inhibition of MCH-induced intracellular calcium mobilization by FLIPR assay. The data set is classed as functional, cell-based. The essentials: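 CHO-K1 cells stably expressing human MCH1R, seeded at 3.0 × 10^4 per well and grown 24 h in DMEM/10% FBS with G418. Cells loaded with Fluo-4 AM plus 2.5 mM probenecid for 1 h at 37 °C, then washed into HBSS/20 mM Hepes/0.5% BSA/2.5 mM probenecid, pH 7.4. Compound added 5 min before MCH; Ca2+ mobilization read on FLIPR. IC50 is mean of ≥2 experiments.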

A short description of data set [3]: Intrinsic clearance in rat hepatocytes. The data set is classed as ADME, cell-based, Liver, Hepatocyte.
Data set [4] in a line: Plasma concentration in rat at 30 mg/kg, po after 2 hrs. The data set is classed as ADME, organism-based. Set-up: dose 30 mg/kg, route oral. In outline:
(§1)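 Rats given 30 mg/kg PO; plasma and brain levels determined 2 h post-dose, with brain/plasma ratio taken from these. Mean values, n = 3.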

The test system of data set [5] is Rattus norvegicus. The data set can be described thus: Antiobese activity in high fat fed Sprague-Dawley rat assessed as suppression of […] food intake at 10 mg/kg, po. Type of data set: functional. The essentials: (§2)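 Male SD rats with a 26-gauge guide cannula in the third ventricle, used after ≥1 week recovery. Rats fed high-fat diet ~3 h, then given compound (10 or 30 mg/kg) or vehicle orally. 1 h later MCH (5 µg/head in artificial CSF) was injected ICV, 1 h before dark onset. Food intake measured over 2 h; 15–20 rats per group, versus vehicle/MCH group.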

A short description of data set [6]: Ratio of drug level from brain to plasma in rat at 30 mg/kg, po after 2 hrs. Set-up: dose 30 mg/kg, route oral. The data set is classed as ADME, organism-based. The following applies: brain and plasma, read-out: BPR. The essentials: as §1
Data set [7] relates to Rattus norvegicus. The data set can be described thus: Antiobese activity in high fat fed Sprague-Dawley rat assessed as suppression of […] food intake at 30 mg/kg, po. The data set is classed as functional. In outline: as §2
Data set [8] is described as follows: Half life in rat at 1 mg/kg, iv and 3 mg/kg, po. The data set is classed as ADME, organism-based. The following applies: in vivo. The essentials: (§3)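 Rats dosed at 1 mg/kg IV and 3 mg/kg PO. Clearance, volume of distribution, half-life and oral bioavailability derived from these dosings; mean values, n = 3.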
Data set [9] in a line: Oral bioavailability in rat at 3 mg/kg. Type of data set: ADME, organism-based. The following applies: in vivo. The essentials:
as §3

Another data set deals with Brain. The experiment in a line: Drug level in rat brain at 30 mg/kg, po after 2 hrs. Set-up: dose 30 mg/kg, route oral. Type of data set: ADME, organism-based. Particulars: in vivo. In outline:
as §1

Data set [10] in a line: Volume of distribution in rat at 1 mg/kg, iv and 3 mg/kg, po. Type of data set: ADME, organism-based. The following applies: in vivo. In outline:
as §3

Data set [11] can be described thus: Clearance in rat at 1 mg/kg, iv and 3 mg/kg, po. The data set is classed as ADME, organism-based. Particulars: in vivo. In outline:
as §3

T1 sequence (Q99705 whole entry): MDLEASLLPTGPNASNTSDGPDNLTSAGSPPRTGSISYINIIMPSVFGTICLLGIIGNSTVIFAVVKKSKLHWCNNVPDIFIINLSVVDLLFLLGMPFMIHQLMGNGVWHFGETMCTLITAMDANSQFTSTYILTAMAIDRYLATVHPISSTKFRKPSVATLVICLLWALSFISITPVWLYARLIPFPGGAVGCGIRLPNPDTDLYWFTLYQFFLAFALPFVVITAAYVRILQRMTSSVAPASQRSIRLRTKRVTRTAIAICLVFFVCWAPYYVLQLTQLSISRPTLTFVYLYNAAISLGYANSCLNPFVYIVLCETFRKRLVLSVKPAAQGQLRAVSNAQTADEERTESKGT

`CN(c1nc2ccc(NC(=O)CCc3ccc(C(F)(F)F)cc3)cc2[nH]1)C1CCOC1` (centres undefined): the pIC50 in [1] is 7.57. The same measure, in the same setting: the value for `CN(c1nc2ccc(NC(=O)CCc3ccc(C(F)(F)F)cc3)cc2[nH]1)C1CC1` was 7.62. With `CN(c1nc2ccc(NC(=O)CCc3ccc(C(F)(F)F)cc3)cc2[nH]1)C1CCCC1`, the values for the pIC50 in data set [2] and in [1] were 7.66 and 8.40, respectively. Regarding `CC(=O)N1CCC(N(C)c2nc3ccc(NC(=O)CCc4ccc(C(F)(F)F)cc4)cc3[nH]2)C1` (centres undefined), the pIC50 in data set [1] is 7.52.

For `CN1CCC(N(C)c2nc3ccc(NC(=O)CCc4ccc(C(F)(F)F)cc4)cc3[nH]2)CC1`, in data set [1], the pIC50 was 7.64. Same read-out and setting: to `CC(C)N(C)c1ccc2nc(NC(=O)CCc3ccc(C(F)(F)F)cc3)ccc2n1` belongs 6.43.

Compound `O=C(CCc1ccc(C(F)(F)F)cc1)Nc1ccc2nc(N3CCOCC3)[nH]c2c1` gave a pIC50 in data set [1] of 6.37. Turning to `CC(C)N(C)c1nc2ccc(NC(=O)CCc3ccc(C(F)(F)F)cn3)cc2[nH]1`, the pIC50 in data set [1] is 7.39. In data set [3], `CC(C)N(C)c1nc2ccc(NC(=O)c3ncc(-c4ccc(F)cc4)cn3)cc2[nH]1` gave a CLint scaled of 0.54 L/h/kg. The pIC50 in data set [1] is 7.82. For `CC(C)N(C)c1nc2ccc(NC(=O)c3ccc(-c4ccc(F)cc4)nc3)cc2[nH]1`, in that order: 0.48 L/h/kg and 8.26. In [1], `CC(C)N(C)c1nc2ccc(NC(=O)c3cncc(-c4ccc(F)cc4)c3)cc2[nH]1` showed a pIC50 of 6.05. Regarding `CC(C)N(C)c1nc2ccc(NC(=O)CCc3ccc(C(F)(F)F)cc3)cc2[nH]1`, in [3], the CLint scaled was determined as 1.92 L/h/kg. Moreover, the pIC50 in data set [2] is 7.68; in [1], 8.23. As to `CCN(C)c1nc2ccc(NC(=O)CCc3ccc(C(F)(F)F)cc3)cc2[nH]1`, the pIC50 in [1] is 7.72. For the compound `CC(C)N(C)c1nc2ccc(NC(=O)c3ccc(-c4ccc(C(F)(F)F)cn4)cc3)cc2[nH]1`, the CLint scaled in data set [3] was 0.96 L/h/kg. Also, the pIC50 in data set [1] was 8.51. In data set [3], `CC(C)N(C)c1nc2ccc(NC(=O)c3ccc(-c4ccccc4)nc3)cc2[nH]1` returned a CLint scaled of 0.72 L/h/kg. Besides, in data set [1], the pIC50 was 8.06. Turning to `CN(c1nc2ccc(NC(=O)CCc3ccc(C(F)(F)F)cc3)cc2[nH]1)C1CCCCC1`, the pIC50 in [2] was 7.57; in data set [1], 8.17. In data set [1], `CC(C)N(C)c1ccc2cc(NC(=O)CCc3ccc(C(F)(F)F)cc3)cnc2n1` gave a pIC50 of 6.44. On the same count and under the same terms, to `CCN(c1nc2ccc(NC(=O)CCc3ccc(C(F)(F)F)cc3)cc2[nH]1)C1CCCCC1` belongs 6.87. As to `CC(C)N(C)c1nc2ccc(NC(=O)CCc3ccc(C(F)(F)F)cc3)cc2s1`, the negative-log IC50 (pIC50) in data set [1] is under 6.12. `CC(C)N(C)c1nc2ccc(NC(=O)c3cnc(-c4ccc(F)cc4)cn3)cc2[nH]1` registered a concentration at 2 h in data set [4] of 3.9 µM. The Activity in the data set on Rattus norvegicus [5] is on record as 32%; in the data set on Rattus norvegicus [7], 72%. In data set [6], the Kp at 2 h came to 0.36. In addition, the intrinsic metabolic clearance (CLint scaled) in data set [3] worked out at 0.6 L/h/kg. In addition, the half-life in [8] is 2.3 h. In data set [1], the pIC50 is 8.57. In addition, in data set [9], the bioavailability turned out to be 35%. Moreover, in the data set on Brain, the Drug uptake was 1.4 nmol/g. The compound also displayed a Vd in data set [10] of 1.2 L/kg. This compound also had a clearance in data set [11] of 0.66 L/h/kg. `CN(C)c1nc2ccc(NC(=O)CCc3ccc(C(F)(F)F)cc3)cc2[nH]1` gave a pIC50 in [1] of 7.92.
